{"data": "Experimental data collected from several papers", "read-out": "enzyme activity", "mode": "inhibitor", "CDK2 with cyclin A": "Cyclin-dependent kinase 2, with cyclin A (CDK2, Homo sapiens, UniProt P24941)", "CDK2 with cyclin E": "Cyclin-dependent kinase 2, with cyclin E (CDK2, Homo sapiens, UniProt P24941)", "CDK2 with cyclin E2": "Cyclin-dependent kinase 2, with cyclin E2 (CDK2, Homo sapiens, UniProt P24941)"}
{"SMILES": "Nc1nc(NC2CCCCC2)sc1C(=O)c1ccccc1", "target": "CDK2 with cyclin A", "conditions": "10 µM", "remaining activity [%]": 5}
{"SMILES": "Cc1cnc(NC2CCOCC2)nc1-n1cnc(C(=O)NC(CN)c2cc(F)cc(Cl)c2)c1 (stereo not drawn)", "target": "CDK2 with cyclin A", "assay": "radiometric", "conditions": "1 µM", "remaining activity [%]": 3}
{"SMILES": "COc1cc(Cl)c(C(=O)N[C@@H](CN[C@H]2CC[C@@H](N)CC2)Cc2ccc(C#N)cc2)cc1-c1ccc(CN[C@H](C)c2ccc(C)cc2)o1", "target": "CDK2 with cyclin E", "conditions": "1 µM", "remaining activity [%]": 90}
{"SMILES": "CC(C)(C)c1nc2c(s1)c1nc(N)ncc1c1ccc(NS(=O)(=O)c3c(F)cccc3F)c(F)c12", "target": "Cyclin-dependent kinase 2, with cyclin E1 (CDK2, Homo sapiens, UniProt P24941)", "assay": "radiometric", "conditions": "1 µM", "remaining activity [%]": 93}
{"SMILES": "Cc1ccc(C(=O)Nc2ccc(CN3CCN(C)CC3)c(C(F)(F)F)c2)cc1C#Cc1cnc2cccnn12", "target": "Cyclin-dependent kinase 2 (CDK2, Homo sapiens, UniProt P24941)", "conditions": "23.5 nM", "remaining activity [%]": 96}
{"SMILES": "FC(F)c1nc2ccccc2n1-c1nc(N2CCOCC2)nc(N2CCOCC2)n1", "target": "CDK2 with cyclin A", "conditions": "10 µM", "remaining activity [%]": 77}
{"SMILES": "Nc1nc(Nc2ccccc2)sc1C(=O)c1c(F)cccc1F", "target": "CDK2 with cyclin A", "conditions": "10 µM", "remaining activity [%]": 2}
{"SMILES": "CC(C)(C)c1nc(-c2cccc(NS(=O)(=O)c3c(F)cccc3F)c2F)c(-c2ccnc(N)n2)s1", "target": "Cyclin-dependent kinase 2, with cyclin A2 (CDK2, Homo sapiens, UniProt P24941)", "assay": "radiometric", "conditions": "1 µM", "remaining activity [%]": 72}
{"SMILES": "CC(C)(O)[C@H]1CC[C@H](Nc2ccc3ncc(-c4cccc(C(F)(F)F)c4)n3n2)CC1", "target": "CDK2 with cyclin A", "conditions": "1 µM", "remaining activity [%]": 96.9}
{"SMILES": "O=C(Nc1cnn(-c2csc(C(=O)NC3COC3)c2)c1)Nc1ccccc1Cl", "target": "CDK2 with cyclin E2", "conditions": "5 µM", "remaining activity [%]": 107}
{"SMILES": "Oc1cccc(-c2nc(N3CCOCC3)c3oc4ncccc4c3n2)c1", "target": "CDK2 with cyclin A", "conditions": "10 µM", "remaining activity [%]": 94}
{"SMILES": "Cc1sc(C(=O)NC2COC2)cc1-n1cc(NC(=O)Nc2c(F)cccc2Cl)cn1", "target": "CDK2 with cyclin E2", "conditions": "10 µM", "remaining activity [%]": 90.8}
{"SMILES": "COc1cc(Nc2cnc(C#N)c(O[C@H](C)CN(C)C)n2)ncc1-c1cnn(C)c1", "target": "CDK2 with cyclin A", "assay": "radiometric", "conditions": "10 µM", "remaining activity [%]": 91}
{"SMILES": "Cc1ccc(Nc2nccc(N(C)c3ccc4c(C)n(C)nc4c3)n2)cc1S(N)(=O)=O", "target": "CDK2 with cyclin E", "conditions": "0.5 µM", "remaining activity [%]": 96.4}
{"SMILES": "O=C(Nc1cnn(-c2csc(C(=O)NC3COC3)c2)c1)Nc1c(F)cccc1Cl", "target": "Cyclin-dependent kinase 2, with cyclin A1 (CDK2, Homo sapiens, UniProt P24941)", "conditions": "5 µM", "remaining activity [%]": 94.2}
